The test system of assay [1] is B. dioryctriae. Briefly: Y-tube olfactometer assay. In kind it is in vivo, Baryscapus dioryctriae. As to conditions: 20 μL test chemical vs paraffin oil, chi-square test. The gist of the method:
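Binary Y-tube (1.1 cm diameter, 6 cm base and arms, 60° between arms) used with wasps reared at 25 ± 1 °C, 50 ± 5% RH. One arm held 20 × 50 mm filter paper loaded with 20 μL test chemical; the other held 20 μL paraffin oil. After every five wasps, the tube was cleaned with dehydrated alcohol and air-dried, and odour sides were swapped.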

In assay [2] the test system is B. dioryctriae. As to conditions: cited from earlier work.

In the case of `C=C1CC[C@H]2O[C@]2(C)CC[C@@H]2[C@@H]1CC2(C)C` [Caryophyllene oxide], in the assay on B. dioryctriae [1], the “behavioral response (attraction) of B. dioryctriae adults” value (shortened to “behavioral response (attraction)”) is listed as “does not attract”.

As for `CCCCCC=C(C=O)CCCC` [2-butyl-2-octenal], the “effect on reproductive efficiency of B. dioryctriae” value with B. dioryctriae [2] was “significantly improve”. For `CC1=CCC2CC1C2(C)C` (stereo not drawn) [α-Pinene], the “behavioral response (attraction)” value with B. dioryctriae [1] was “significantly attract”.

On to `CC1=CCC(C(C)C)=CC1` [g-Terpinene], for which, in the assay with B. dioryctriae [1], the “behavioral response (attraction)” value is recorded as “significantly attract”.
